Data taken from ChEMBL document CHEMBL1149749, “Antibacterial activity of totarol and its potentiation” (1992).
Values after ≈ are worked out from the molar mass of the structure shown. Active and inactive are the calls of the source. The calls are words filed in the database; no cut-off is given here.

Legend:
[1] = system: Candida albicans; assay: Antifungal activity against Candida albicans ATCC 18804 up to 400 ug/ml after 2 days by twofold serial dilution method; assay type: functional, organism-based
Procedure, shortened: (§1)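 Twofold serial broth dilution in each organism's own medium, DMF held at 1% in all tubes. The highest concentration was 400 µg/ml unless otherwise specified. MIC was taken as the lowest concentration with no visible growth, and determinations were done in duplicate.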

[2] = system: Penicillium chrysogenum; assay: Antifungal activity against Penicillium chrysogenum ATCC 10106 up to 400 ug/ml after 2 days by twofold serial dilution method; assay type: functional, organism-based; procedure, shortened: as §1
[3] = system: Staphylococcus aureus; assay: Antibacterial activity against penicillin-resistant Staphylococcus aureus ATCC 29247 up to 400 ug/ml after 2 days by twofold serial dilution method; assay type: functional, organism-based
Procedure, shortened: (§2)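 Twofold serial broth dilution, highest concentration 400 µg/ml. Samples were delivered in DMF, kept at 1% in the medium throughout. MIC was the lowest concentration with no visible growth, determined in duplicate.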

[4] = system: Cutibacterium acnes; assay: Antibacterial activity against Propionibacterium acnes ATCC 11827 up to 400 ug/ml after 2 days by twofold serial dilution method; assay type: functional, organism-based; procedure, shortened: as §1
[5] = system: Bacillus subtilis; assay: Antibacterial activity against Bacillus subtilis ATCC 9372 up to 400 ug/ml after 2 days by twofold serial dilution method; assay type: functional, organism-based; procedure, shortened: as §1
[6] = system: Escherichia coli; assay: Antibacterial activity against Escherichia coli ATCC 13048 up to 400 ug/ml after 2 days by twofold serial dilution method; assay type: functional, organism-based; procedure, shortened: as §1
[7] = system: Klebsiella aerogenes; assay: Antibacterial activity against Enterobacter aerogenes ATCC 13048 up to 400 ug/ml after 2 days by twofold serial dilution method; assay type: functional, organism-based; procedure, shortened: as §1
[8] = system: Streptococcus mutans; assay: Antibacterial activity against Streptococcus mutans ATCC 25175 up to 400 ug/ml after 2 days by twofold serial dilution method; assay type: functional, organism-based; procedure, shortened: as §1
[9] = system: Malassezia; assay: Antifungal activity against Pityrosporum ovale ATCC 14521 up to 400 ug/ml after 2 days by twofold serial dilution method; assay type: functional, organism-based; procedure, shortened: as §1
[10] = system: Staphylococcus aureus; assay: Antibacterial activity against penicillin-susceptible Staphylococcus aureus ATCC 12598 up to 400 ug/ml after 2 days by twofold serial dilution method; assay type: functional, organism-based; procedure, shortened: as §1
[11] = system: Saccharomyces cerevisiae; assay: Antifungal activity against Saccharomyces cerevisiae ATCC 7754 up to 400 ug/ml after 2 days by twofold serial dilution method; assay type: functional, organism-based; procedure, shortened: as §1
[12] = system: Corynebacterium ammoniagenes; assay: Antibacterial activity against Brevibacterium ammoniagenes ATCC 6872 up to 400 ug/ml after 2 days by twofold serial dilution method; assay type: functional, organism-based; procedure, shortened: as §1
[13] = system: Pseudomonas aeruginosa; assay: Antibacterial activity against Pseudomonas aeruginosa ATCC 10145 up to 400 ug/ml after 2 days by twofold serial dilution method; assay type: functional, organism-based; procedure, shortened: as §1
[14] = system: Cutibacterium acnes; assay: Antibacterial activity against Propionibacterium acnes ATCC 11827 after 2 days by twofold serial dilution method; assay type: functional; conditions: ATCC 11827, 48 h; procedure, shortened: as §1
[15] = system: Corynebacterium ammoniagenes; assay: Antibacterial activity against Brevibacterium ammoniagenes ATCC 6872 after 2 days by twofold serial dilution method; assay type: functional; conditions: ATCC 6872, 48 h; procedure, shortened: as §1
[16] = system: Staphylococcus aureus; assay: Antibacterial activity against penicillin-susceptible Staphylococcus aureus ATCC 12598 after 2 days by twofold serial dilution method; assay type: functional; conditions: ATCC 12598, 48 h; procedure, shortened: as §1
[17] = system: Streptococcus mutans; assay: Antibacterial activity against Streptococcus mutans ATCC 25175 after 2 days by twofold serial dilution method; assay type: functional; conditions: ATCC 25175, 48 h; procedure, shortened: as §1
[18] = system: Bacillus subtilis; assay: Antibacterial activity against Bacillus subtilis ATCC 9372 after 2 days by twofold serial dilution method; assay type: functional; conditions: ATCC 9372, 48 h; procedure, shortened: as §1
[19] = system: Staphylococcus aureus; assay: Antibacterial activity against penicillin-resistant Staphylococcus aureus ATCC 29247 after 2 days by twofold serial dilution method; assay type: functional; conditions: ATCC 29247, 48 h; procedure, shortened: as §2

Row | SMILES | Activity [1] | Activity [2] | Activity [3] | Activity [4] | Activity [5] | Activity [6] | Activity [7] | Activity [8] | Activity [9] | Activity [10] | Activity [11] | Activity [12] | Activity [13] | MIC [14] [µg/mL] | MIC [15] [µg/mL] | MIC [16] [µg/mL] | MIC [17] [µg/mL] | MIC [18] [µg/mL] | MIC [19] [µg/mL] | also measured
1 | CC(C)c1c(O)ccc2c1CC[C@H]1[C@@](C)(CO)CCC[C@]21C | inactive | inactive | inactive | inactive | inactive | inactive | inactive | inactive | inactive | inactive | inactive | inactive | inactive |  |  |  |  |  |  | 
2 | CC(C)c1c(O)ccc2c1CC[C@H]1C(C)(C)[C@@H](O)CC[C@]21C [TOTARADIOL] | inactive | inactive |  |  |  | inactive | inactive |  | inactive |  | inactive |  | inactive | 25 (≈ 82.7 µM) | 100 (≈ 331 µM) | 50 (≈ 165 µM) | 200 (≈ 661 µM) | 25 (≈ 82.7 µM) |  | 
3 | CC(C)c1c(O)ccc2c1CC[C@H]1[C@@](C)(C(=O)O)CCC[C@]21C | inactive | inactive | inactive | inactive | inactive | inactive | inactive | inactive | inactive | inactive | inactive | inactive | inactive |  |  |  |  |  |  | 
4 | CC1(C)S[C@@H]2[C@H](NC(=O)Cc3ccccc3)C(=O)N2[C@H]1C(=O)O [PENICILLIN G] |  |  |  |  |  |  |  |  |  |  |  |  |  | 0.012 (≈ 0.0359 µM) | 0.39 (≈ 1.17 µM) | 0.049 (≈ 0.147 µM) | 0.049 (≈ 0.147 µM) | 50 (≈ 150 µM) | > 800 | 
5 | CC(C)c1c(O)ccc2c1CC[C@H]1[C@@](C)(C=O)CCC[C@]21C | inactive | inactive | inactive | inactive | inactive | inactive | inactive | inactive | inactive | inactive | inactive | inactive | inactive |  |  |  |  |  |  | 
6 | CC(C)c1c(O)ccc2c1CC[C@H]1C(C)(C)CCC[C@]21C [TOTAROL] | inactive | inactive |  |  |  | inactive | inactive |  | inactive |  | inactive |  | inactive | 0.39 (≈ 1.36 µM) | 0.78 (≈ 2.72 µM) | 1.56 (≈ 5.45 µM) | 0.78 (≈ 2.72 µM) | 1.56 (≈ 5.45 µM) | 0.78 (≈ 2.72 µM) | MBC [14]: 0.78 µg/mL (≈ 2.72 µM); MBC [15]: 6.25 µg/mL (≈ 21.8 µM); MBC [16]: 1.56 µg/mL (≈ 5.45 µM); MBC [17]: 0.78 µg/mL (≈ 2.72 µM); MBC [18]: 1.56 µg/mL (≈ 5.45 µM)
